Reference: ChEMBL document CHEMBL4270599, “Synthesis of a 3'-C-ethynyl-β-d-ribofuranose purine nucleoside library: Discovery of C7-deazapurine analogs as potent antiproliferative nucleosides” (Eur J Med Chem, 2018)

Experiments:
SK-OV-3 [1] = assay: Growth inhibition of human SKOV3 cells assessed as cell growth at 10^-7 M incubated for 48 hrs by sulforhodamine B assay relative to control; assay type: functional; details: SK-OV-3, 48 h, read-out: Activity
786-0 = assay: Growth inhibition of human 786-0 cells assessed as cell growth at 10^-8 M incubated for 48 hrs by sulforhodamine B assay relative to control; assay type: functional; details: 786-0, 48 h, read-out: Activity
OVCAR-5 = assay: Growth inhibition of human OVCAR5 cells assessed as cell growth at 10^-7 M incubated for 48 hrs by sulforhodamine B assay relative to control; assay type: functional; details: OVCAR-5, 48 h, read-out: Activity
IGROV-1 = assay: Cytotoxicity against human IGROV1 cells after 48 hrs by SRB assay; assay type: functional; details: IGROV-1, 48 h
SK-MEL-28 = assay: Growth inhibition of human SK-MEL-28 cells assessed as cell growth at 10^-8 M incubated for 48 hrs by sulforhodamine B assay relative to control; assay type: functional; details: SK-MEL-28, 48 h, read-out: Activity
HCT-116 = assay: Growth inhibition of human HCT116 cells assessed as cell growth at 10^-7 M incubated for 48 hrs by sulforhodamine B assay relative to control; assay type: functional; details: HCT-116, 48 h, read-out: Activity
K562 = assay: Growth inhibition of human K562 cells assessed as cell growth at 10^-7 M incubated for 48 hrs by sulforhodamine B assay relative to control; assay type: functional; details: K562, 48 h, read-out: Activity
HT-29 [2] = assay: Growth inhibition of human HT-29 cells assessed as cell growth at 10^-7 M incubated for 48 hrs by sulforhodamine B assay relative to control; assay type: functional; details: HT-29, 48 h, read-out: Activity
HCT-15 = assay: Growth inhibition of human HCT15 cells assessed as cell growth at 10^-8 M incubated for 48 hrs by sulforhodamine B assay relative to control; assay type: functional; details: HCT-15, 48 h, read-out: Activity
ACHN = assay: Growth inhibition of human ACHN cells assessed as cell growth at 10^-8 M incubated for 48 hrs by sulforhodamine B assay relative to control; assay type: functional; details: read-out: Activity
U-251 = assay: Growth inhibition of human U251 cells assessed as cell growth at 10^-7 M incubated for 48 hrs by sulforhodamine B assay relative to control; assay type: functional; details: U-251, 48 h, read-out: Activity
BT-549 = assay: Growth inhibition of human BT549 cells assessed as cell growth at 10^-7 M incubated for 48 hrs by sulforhodamine B assay relative to control; assay type: functional; details: BT-549, 48 h, read-out: Activity
COLO 205 = assay: Growth inhibition of human COLO205 cells assessed as cell growth at 10^-8 M incubated for 48 hrs by sulforhodamine B assay relative to control; assay type: functional; details: COLO 205, 48 h, read-out: Activity
HOP-62 = assay: Growth inhibition of human HOP62 cells assessed as cell growth at 10^-7 M incubated for 48 hrs by sulforhodamine B assay relative to control; assay type: functional; details: HOP-62, 48 h, read-out: Activity
MCF7 = assay: Growth inhibition of human MCF7 cells assessed as cell growth at 10^-8 M incubated for 48 hrs by sulforhodamine B assay relative to control; assay type: functional; details: MCF7, 48 h, read-out: Activity
OVCAR-3 = assay: Growth inhibition of human OVCAR3 cells assessed as cell growth at 10^-8 M incubated for 48 hrs by sulforhodamine B assay relative to control; assay type: functional; details: OVCAR-3, 48 h, read-out: Activity
SN12C = assay: Cytotoxicity against human SN12C cells after 48 hrs by SRB assay; assay type: functional
KM12 = assay: Growth inhibition of human KM12 cells assessed as cell growth at 10^-7 M incubated for 48 hrs by sulforhodamine B assay relative to control; assay type: functional; details: KM12, 48 h, read-out: Activity
SK-OV-3 [3] = assay: Growth inhibition of human SKOV3 cells assessed as cell growth at 10^-4 M incubated for 48 hrs by sulforhodamine B assay relative to control; assay type: functional; details: SK-OV-3, 48 h, read-out: Activity
HT-29 [4] = assay: Cytotoxicity against human HT-29 cells after 48 hrs by SRB assay; assay type: functional; details: HT-29, 48 h
DU-145 = assay: Growth inhibition of human DU145 cells assessed as cell growth at 10^-5 M incubated for 48 hrs by sulforhodamine B assay relative to control; assay type: functional; details: DU-145, 48 h, read-out: Activity
SR = assay: Growth inhibition of human SR cells assessed as cell growth at 10^-4 M incubated for 48 hrs by sulforhodamine B assay relative to control; assay type: functional; details: read-out: Activity
[5] = Antiproliferative activity against HMVEC-d cells after 4 days by Coulter counter method; assay type: cell-based; details: Homo sapiens, 96 h
Summary of the method: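 Primary HUVEC, primary HMVEC-d and the HMEC-1 line seeded at 20,000 cells/well in gelatin-coated plates in EC growth medium (EGM2). After overnight incubation, 5-fold compound dilutions added. Cells proliferated four days with compound, then trypsinized and counted by Coulter counter to derive IC₅₀.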

UACC-257 [6] = assay: Growth inhibition of human UACC257 cells assessed as cell growth at 10^-8 M incubated for 48 hrs by sulforhodamine B assay relative to control; assay type: functional; details: UACC-257, 48 h, read-out: Activity
SK-MEL-5 = assay: Cytotoxicity against human SK-MEL-5 cells after 48 hrs by SRB assay; assay type: functional; details: SK-MEL-5, 48 h
UACC-257 [7] = assay: Cytotoxicity against human UACC257 cells after 48 hrs by SRB assay; assay type: functional; details: UACC-257, 48 h
HOP-92 = assay: Growth inhibition of human HOP92 cells assessed as cell growth at 10^-6 M incubated for 48 hrs by sulforhodamine B assay relative to control; assay type: functional; details: HOP-92, 48 h, read-out: Activity
OVCAR-4 = assay: Growth inhibition of human OVCAR4 cells assessed as cell growth at 10^-7 M incubated for 48 hrs by sulforhodamine B assay relative to control; assay type: functional; details: OVCAR-4, 48 h, read-out: Activity
NCI-H460 = assay: Growth inhibition of human NCI-H460 cells assessed as cell growth at 10^-8 M incubated for 48 hrs by sulforhodamine B assay relative to control; assay type: functional; details: NCI-H460, 48 h, read-out: Activity
SW-620 = assay: Growth inhibition of human SW620 cells assessed as cell growth at 10^-6 M incubated for 48 hrs by sulforhodamine B assay relative to control; assay type: functional; details: SW-620, 48 h, read-out: Activity
NCI-H23 = assay: Cytotoxicity against human NCI-H23 cells after 48 hrs by SRB assay; assay type: functional; details: NCI-H23, 48 h
[8] = read-out: LC50 (the source's name)
[9] = read-out: pLC50 (the source's name) (converted)

C#C[C@@]1(O)[C@@H](CO)O[C@@H](n2cc(F)c3c(N)ncnc32)[C@@H]1O
growth at 0.1 µM (SK-OV-3 [1]): 81% | growth at 0.01 µM (786-0): 94% | growth at 0.1 µM (OVCAR-5): 108% | CC50 (IGROV-1; [8]): > 100 µM | TGI (IGROV-1; read-out: TGI): 1420 nM | GI50 (IGROV-1; read-out: pGI50 (converted)): 324 nM | TGI (IGROV-1; read-out: pTGI (converted)): 1410 nM | growth at 0.01 µM (SK-MEL-28): 102% | growth at 0.1 µM (HCT-116): 60% | growth at 0.1 µM (K562): 78% | growth at 0.1 µM (HT-29 [2]): 68% | growth at 0.01 µM (HCT-15): 97% | growth at 0.01 µM (ACHN): 102% | growth at 0.1 µM (U-251): 99% | growth at 0.1 µM (BT-549): 107% | growth at 0.01 µM (COLO 205): 101% | growth at 0.1 µM (HOP-62): 101% | growth at 0.01 µM (MCF7): 89% | growth at 0.01 µM (OVCAR-3): 106% | TGI (SN12C; read-out: TGI): 4.74 µM | CC50 (SN12C; [9]): > 100 µM | TGI (SN12C; read-out: pTGI (converted)): 4.79 µM | growth at 0.1 µM (KM12): 85% | growth at 100 µM (SK-OV-3 [3]): -30% | TGI (HT-29 [4]; read-out: TGI): > 100 µM | GI50 (HT-29 [4]; read-out: pGI50 (converted)): 209 nM | CC50 (HT-29 [4]; [9]): > 100 µM | TGI (HT-29 [4]; read-out: pTGI (converted)): > 100 µM | growth at 10 µM (DU-145): 1% | growth at 100 µM (SR): 3% | IC50 [5]: < 1.28 nM | growth at 0.01 µM (UACC-257 [6]): 91% | TGI (SK-MEL-5; read-out: TGI): 1330 nM | GI50 (SK-MEL-5; read-out: pGI50 (converted)): 269 nM | CC50 (SK-MEL-5; [9]): 4.17 µM | TGI (SK-MEL-5; read-out: pTGI (converted)): 1350 nM | CC50 (UACC-257 [7]; [8]): > 100 µM | TGI (UACC-257 [7]; read-out: TGI): 4.64 µM | GI50 (UACC-257 [7]; read-out: pGI50 (converted)): 490 nM | TGI (UACC-257 [7]; read-out: pTGI (converted)): 4.68 µM | growth at 1 µM (HOP-92): 24% | growth at 0.1 µM (OVCAR-4): 90% | growth at 0.01 µM (NCI-H460): 100% | growth at 1 µM (SW-620): 4% | TGI (NCI-H23; read-out: TGI): 6.85 µM | GI50 (NCI-H23; read-out: pGI50 (converted)): 398 nM | CC50 (NCI-H23; [9]): > 100 µM | TGI (NCI-H23; read-out: pTGI (converted)): 6.92 µM
